# Assay results: ChEMBL document CHEMBL1127395, “Synthesis and antimicrobial activity of novel 3-[(aminopyrimidiniumyl)thio]methyl cephalosporins” (1994)
# Tests used:
# Citrobacter freundii = experiment: In vitro minimum inhibitory concentration for Citrobacter freundii (ATCC-8090) by agar dilution method; format: functional; conditions: Citrobacter freundii; read-out: MIC
# How it was run: (§1)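 Two-fold serial dilutions of each compound dispersed in Mueller-Hinton agar; plates spot-inoculated with 2 μL of standard test strain at 10^7 CFU/mL, incubated 37 °C for 20 h; MIC read as lowest concentration inhibiting growth.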
# Enterobacter cloacae = experiment: In vitro minimum inhibitory concentration for Enterobacter cloacae (ATCC-27508) by agar dilution method; format: functional; conditions: Enterobacter cloacae; read-out: MIC; how it was run: as §1
# Klebsiella aerogenes = experiment: In vitro minimum inhibitory concentration for Enterobacter aerogenes (ATCC-29751) by agar dilution method; format: functional; conditions: Klebsiella aerogenes; read-out: MIC; how it was run: as §1
# Klebsiella pneumoniae = experiment: In vitro minimum inhibitory concentration for Klebsiella pneumoniae (ATCC-10031) by agar dilution method; format: functional; conditions: Klebsiella pneumoniae; read-out: MIC
# Pseudomonas aeruginosa [1] = experiment: In vitro minimum inhibitory concentration for Pseudomonas aeruginosa (ATCC-27853) by agar dilution method; format: functional; conditions: Pseudomonas aeruginosa; read-out: MIC; how it was run: as §1
# Proteus vulgaris = experiment: In vitro minimum inhibitory concentration for Proteus vulgaris (ATCC-6059) by agar dilution method; format: functional; conditions: Proteus vulgaris; read-out: MIC; how it was run: as §1
# Salmonella typhimurium = experiment: In vitro minimum inhibitory concentration for Salmonella Typhimurium (ATCC-14028) by agar dilution method; format: functional, Salmonella enterica subsp. enterica serovar Typhimurium; conditions: Salmonella enterica; read-out: MIC; how it was run: as §1
# Serratia marcescens = experiment: In vitro minimum inhibitory concentration for Serratia marcescens (ATCC-27117) by agar dilution method; format: functional; conditions: Serratia marcescens; read-out: MIC; how it was run: as §1
# [2] = tested on: Staphylococcus epidermidis; experiment: In vitro minimum inhibitory concentration for Staphylococcus epidermidis (ATCC-12228) by agar dilution method; format: functional; conditions: Staphylococcus epidermidis; read-out: MIC; how it was run: as §1
# Staphylococcus aureus = experiment: In vitro minimum inhibitory concentration for Staphylococcus aureus (ATCC 6538p) by agar dilution method; format: functional; conditions: Staphylococcus aureus, ATCC 6538p; read-out: MIC; how it was run: as §1
# Escherichia coli = experiment: In vitro minimum inhibitory concentration for Escherichia coli (ATCC-10536) by agar dilution method; format: functional; conditions: Escherichia coli; read-out: MIC; how it was run: as §1
# Pseudomonas aeruginosa [3] = experiment: In vitro minimum inhibitory concentration for Pseudomonas aeruginosa (ATCC 10145) by agar dilution method; format: functional; how it was run: as §1
Compound,MIC (Citrobacter freundii) [µg/mL],MIC (Enterobacter cloacae) [µg/mL],MIC (Klebsiella aerogenes) [µg/mL],MIC (Klebsiella pneumoniae) [µg/mL],MIC (Pseudomonas aeruginosa [1]) [µg/mL],MIC (Proteus vulgaris) [µg/mL],MIC (Salmonella typhimurium) [µg/mL],MIC (Serratia marcescens) [µg/mL],MIC [2] [µg/mL],MIC (Staphylococcus aureus) [µg/mL],MIC (Escherichia coli) [µg/mL],MIC (Pseudomonas aeruginosa [3]) [µg/mL]
Cc1ccc(-[n+]2c(N)cc(N)nc2SCC2=C(C(=O)[O-])N3C(=O)C(NC(=O)/C(=N\OC(C)(C)C(=O)O)c4cnc(N)s4)C3SC2)c(C)c1 (centres undefined),2,0.13,2,0.13,2,0.25,2,2,2,4,0.5,8
Cn1c(O)c[n+]2c(SCC3=C(C(=O)[O-])N4C(=O)C(NC(=O)/C(=N\OC(C)(C)C(=O)O)c5cnc(N)s5)C4SC3)nc(N)cc12 (centres undefined),0.25,0.03,4,0.13,4,0.06,0.5,0.5,4,16,0.13,4
CC(C)(O/N=C(\C(=O)N[C@@H]1C(=O)N2C(C(=O)[O-])=C(C[n+]3ccccc3)CS[C@H]12)c1csc(N)n1)C(=O)O [CEFTAZIDIME],0.13,0.03,4,–,1,0.06,0.25,0.13,4,8,0.06,2
Cc1cccc(C)c1-[n+]1c(N)cc(N)nc1SCC1=C(C(=O)[O-])N2C(=O)C(NC(=O)/C(=N\OC(C)(C)C(=O)O)c3cnc(N)s3)C2SC1 (centres undefined),1,0.25,2,0.25,4,0.5,2,2,2,4,0.5,8
CNc1cc2n(C)cc[n+]2c(SCC2=C(C(=O)[O-])N3C(=O)C(NC(=O)/C(=N\OC(C)(C)C(=O)O)c4cnc(N)s4)C3SC2)n1 (centres undefined),0.13,0.03,4,0.25,4,0.13,0.5,0.5,4,8,0.13,8

# The remaining molecules from weak to strong by MIC (Citrobacter freundii), led by results:
MIC (Citrobacter freundii) [µg/mL],MIC (Enterobacter cloacae) [µg/mL],MIC (Klebsiella aerogenes) [µg/mL],MIC (Klebsiella pneumoniae) [µg/mL],MIC (Pseudomonas aeruginosa [1]) [µg/mL],MIC (Proteus vulgaris) [µg/mL],MIC (Salmonella typhimurium) [µg/mL],MIC (Serratia marcescens) [µg/mL],MIC [2] [µg/mL],MIC (Staphylococcus aureus) [µg/mL],MIC (Escherichia coli) [µg/mL],MIC (Pseudomonas aeruginosa [3]) [µg/mL],Compound
8,0.25,16,0.5,8,0.13,1,2,64,128,1,8,C[n+]1cccnc1SCC1=C(C(=O)[O-])N2C(=O)C(NC(=O)/C(=N\OC(C)(C)C(=O)O)c3cnc(N)s3)C2SC1 (centres undefined)
0.25,0.06,4,0.13,4,0.06,0.5,0.25,8,8,0.13,4,Cc1cc(C)[n+](C)c(SCC2=C(C(=O)[O-])N3C(=O)C(NC(=O)/C(=N\OC(C)(C)C(=O)O)c4cnc(N)s4)C3SC2)n1 (centres undefined)
0.25,0.06,0.5,0.13,2,0.13,0.5,0.5,2,4,0.25,4,CC(C)(O/N=C(\C(=O)NC1C(=O)N2C(C(=O)[O-])=C(CSc3nc(N)cc(N)[n+]3-c3ccccc3)CSC12)c1cnc(N)s1)C(=O)O (centres undefined)
0.06,0.02,0.5,0.06,2,0.06,0.13,0.25,2,4,0.06,4,CC(C)(O/N=C(\C(=O)NC1C(=O)N2C(C(=O)[O-])=C(CSc3nc(N)c4c([n+]3N)CCCC4)CSC12)c1cnc(N)s1)C(=O)O (centres undefined)
0.06,0.02,1,0.06,1,0.02,0.13,0.06,2,4,0.06,1,CC(C)(O/N=C(\C(=O)NC1C(=O)N2C(C(=O)[O-])=C(CSc3nc(N)cc(N)[n+]3N)CSC12)c1cnc(N)s1)C(=O)O (centres undefined)
